From ChEMBL document CHEMBL3124806, “Imidazopyridine-fused [1,3]-diazepinones: synthesis and antiproliferative activity” (Eur J Med Chem, 2014)

What was measured:
Format in all cases: functional
T47D = test: Cytotoxicity against human T47D cells assessed as cell growth at 10 uM after 48 hrs by SRB assay relative to untreated control; settings: read-out: Activity
How it was run: (§1)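 NCI-60 single-dose screen. Compounds were added to the cultures at 10 μM and incubated for 48 h. The end point was sulforhodamine B protein staining read spectrophotometrically. Growth is reported as percent of untreated control cells.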

BT-549 = test: Cytotoxicity against human BT549 cells assessed as cell growth at 10 uM after 48 hrs by SRB assay relative to untreated control; settings: BT-549, 48 h, read-out: Activity
How it was run: (§2)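 NCI-60 panel screen at a single concentration of 10 μM with 48 h incubation. Cell density measured by sulforhodamine B protein-binding dye and read spectrophotometrically. Growth expressed as percent of untreated control cells.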

[1] = Cytotoxicity against human Hs578T cells assessed as cell growth at 10 uM after 48 hrs by SRB assay relative to untreated control; settings: Hs-578T, read-out: Activity; how it was run: as §2
DU-145 = test: Cytotoxicity against human DU145 cells assessed as cell growth at 10 uM after 48 hrs by SRB assay relative to untreated control; settings: DU-145, 48 h, read-out: Activity; how it was run: as §2
PC-3 = test: Cytotoxicity against human PC3 cells assessed as cell growth at 10 uM after 48 hrs by SRB assay relative to untreated control; settings: PC-3, 48 h, read-out: Activity
How it was run: (§3)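 NCI-60 one-dose screen: each agent added at 10 µM, cultures incubated 48 h. Endpoint by sulforhodamine B protein-binding dye read spectrophotometrically; growth expressed as percent of untreated control cells.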

RXF 393 = test: Cytotoxicity against human RXF393 cells assessed as cell growth at 10 uM after 48 hrs by SRB assay relative to untreated control; settings: RXF 393, 48 h, read-out: Activity; how it was run: as §3
A498 = test: Cytotoxicity against human A498 cells assessed as cell growth at 10 uM after 48 hrs by SRB assay relative to untreated control; settings: A498, 48 h, read-out: Activity; how it was run: as §2
786-0 = test: Cytotoxicity against human […] cells assessed as cell growth at 10 uM after 48 hrs by SRB assay relative to untreated control; settings: 786-0, 48 h, read-out: Activity; how it was run: as §2
SK-OV-3 = test: Cytotoxicity against human SKOV3 cells assessed as cell growth at 10 uM after 48 hrs by SRB assay relative to untreated control; settings: SK-OV-3, 48 h, read-out: Activity; how it was run: as §1
[2] = Cytotoxicity against human NCI-ADR-RES cells assessed as cell growth at 10 uM after 48 hrs by SRB assay relative to untreated control; settings: read-out: Activity; how it was run: as §3
[3] = Cytotoxicity against human OVCAR4 cells assessed as cell growth at 10 uM after 48 hrs by SRB assay relative to untreated control; settings: OVCAR-4, 48 h, read-out: Activity; how it was run: as §3
OVCAR-3 = test: Cytotoxicity against human OVCAR3 cells assessed as cell growth at 10 uM after 48 hrs by SRB assay relative to untreated control; settings: OVCAR-3, 48 h, read-out: Activity; how it was run: as §3
UACC-62 = test: Cytotoxicity against human UACC62 cells assessed as cell growth at 10 uM after 48 hrs by SRB assay relative to untreated control; settings: UACC-62, 48 h, read-out: Activity; how it was run: as §1
[4] = Cytotoxicity against human UACC257 cells assessed as cell growth at 10 uM after 48 hrs by SRB assay relative to untreated control; settings: UACC-257, 48 h, read-out: Activity; how it was run: as §1
Malme-3M = test: Cytotoxicity against human MALME-3M cells assessed as cell growth at 10 uM after 48 hrs by SRB assay relative to untreated control; settings: read-out: Activity; how it was run: as §2
LOX IMVI = test: Cytotoxicity against human LOXIMVI cells assessed as cell growth at 10 uM after 48 hrs by SRB assay relative to untreated control; settings: read-out: Activity; how it was run: as §2
U-251 = test: Cytotoxicity against human U251 cells assessed as cell growth at 10 uM after 48 hrs by SRB assay relative to untreated control; settings: U-251, 48 h, read-out: Activity; how it was run: as §1
SNB-75 = test: Cytotoxicity against human SNB75 cells assessed as cell growth at 10 uM after 48 hrs by SRB assay relative to untreated control; settings: SNB-75, 48 h, read-out: Activity; how it was run: as §1
SF-295 = test: Cytotoxicity against human SF295 cells assessed as cell growth at 10 uM after 48 hrs by SRB assay relative to untreated control; settings: SF-295, 48 h, read-out: Activity; how it was run: as §3
SF-268 = test: Cytotoxicity against human SF268 cells assessed as cell growth at 10 uM after 48 hrs by SRB assay relative to untreated control; settings: SF-268, 48 h, read-out: Activity; how it was run: as §3
SW-620 = test: Cytotoxicity against human SW620 cells assessed as cell growth at 10 uM after 48 hrs by SRB assay relative to untreated control; settings: SW-620, 48 h, read-out: Activity; how it was run: as §1
KM12 = test: Cytotoxicity against human KM12 cells assessed as cell growth at 10 uM after 48 hrs by SRB assay relative to untreated control; settings: KM12, 48 h, read-out: Activity; how it was run: as §2
HCT-15 = test: Cytotoxicity against human HCT15 cells assessed as cell growth at 10 uM after 48 hrs by SRB assay relative to untreated control; settings: HCT-15, 48 h, read-out: Activity; how it was run: as §2
HCT-116 = test: Cytotoxicity against human HCT116 cells assessed as cell growth at 10 uM after 48 hrs by SRB assay relative to untreated control; settings: HCT-116, 48 h, read-out: Activity; how it was run: as §2
COLO 205 = test: Cytotoxicity against human COLO205 cells assessed as cell growth at 10 uM after 48 hrs by SRB assay relative to untreated control; settings: COLO 205, 48 h, read-out: Activity; how it was run: as §2
NCI-H322M = test: Cytotoxicity against human NCI-H322M cells assessed as cell growth at 10 uM after 48 hrs by SRB assay relative to untreated control; settings: read-out: Activity; how it was run: as §3
NCI-H23 = test: Cytotoxicity against human NCI-H23 cells assessed as cell growth at 10 uM after 48 hrs by SRB assay relative to untreated control; settings: NCI-H23, 48 h, read-out: Activity; how it was run: as §3
HOP-92 = test: Cytotoxicity against human HOP92 cells assessed as cell growth at 10 uM after 48 hrs by SRB assay relative to untreated control; settings: HOP-92, 48 h, read-out: Activity; how it was run: as §2
HOP-62 = test: Cytotoxicity against human HOP62 cells assessed as cell growth at 10 uM after 48 hrs by SRB assay relative to untreated control; settings: HOP-62, 48 h, read-out: Activity; how it was run: as §2
SR = test: Cytotoxicity against human SR cells assessed as cell growth at 10 uM after 48 hrs by SRB assay relative to untreated control; settings: read-out: Activity; how it was run: as §1
MOLT-4 = test: Cytotoxicity against human MOLT4 cells assessed as cell growth at 10 uM after 48 hrs by SRB assay relative to untreated control; settings: MOLT-4, 48 h, read-out: Activity; how it was run: as §3
K562 = test: Cytotoxicity against human K562 cells assessed as cell growth at 10 uM after 48 hrs by SRB assay relative to untreated control; settings: K562, 48 h, read-out: Activity; how it was run: as §2

Row | Structure (SMILES) | growth at 10 µM (T47D) | growth at 10 µM (BT-549) | growth at 10 µM [1] | growth at 10 µM (DU-145) | growth at 10 µM (PC-3) | growth at 10 µM (RXF 393) | growth at 10 µM (A498) | growth at 10 µM (786-0) | growth at 10 µM (SK-OV-3) | growth at 10 µM [2] | growth at 10 µM [3] | growth at 10 µM (OVCAR-3) | growth at 10 µM (UACC-62) | growth at 10 µM [4] | growth at 10 µM (Malme-3M) | growth at 10 µM (LOX IMVI) | growth at 10 µM (U-251) | growth at 10 µM (SNB-75) | growth at 10 µM (SF-295) | growth at 10 µM (SF-268) | also measured
1 | C[C@H]1NC(c2ccc(Br)cc2)=Nc2nc3ccccn3c2C1=O | 85% | 75.5% | 86.5% | 108% | 83.8% | 94.8% | 87.6% | 89.1% | 97.8% | 95.7% | 111% | 95.9% | 84% | 101% | 101% | 92.3% | 101% | 89.3% | 96.9% | 99.8% | growth at 10 µM (SW-620): 97%; growth at 10 µM (KM12): 102%; growth at 10 µM (HCT-15): 97.1%; growth at 10 µM (HCT-116): 90.2%; growth at 10 µM (COLO 205): 106%; growth at 10 µM (NCI-H322M): 86.1%; growth at 10 µM (NCI-H23): 90.7%; growth at 10 µM (HOP-92): 66.6%; growth at 10 µM (HOP-62): 69.8%; growth at 10 µM (SR): 77.7%; growth at 10 µM (MOLT-4): 79.7%; growth at 10 µM (K562): 84.8%
2 | O=C1Nc2nc3ccccn3c2C(=O)[C@H](Cc2ccccc2)N1 | 103% | 96.9% | 102% | 104% | 95.2% | 105% | 94% | 99.2% | 112% | 98.7% | 111% | 101% | 104% | 89.8% | 93.2% | 93.5% | 93.2% | 79.1% | 105% | 101% | growth at 10 µM (SW-620): 101%; growth at 10 µM (KM12): 100%; growth at 10 µM (HCT-15): 94.6%; growth at 10 µM (HCT-116): 92.3%; growth at 10 µM (COLO 205): 126%; growth at 10 µM (NCI-H322M): 103%; growth at 10 µM (NCI-H23): 101%; growth at 10 µM (HOP-92): 86.5%; growth at 10 µM (HOP-62): 97.2%; growth at 10 µM (SR): 107%; growth at 10 µM (MOLT-4): 110%; growth at 10 µM (K562): 106%
3 | COc1ccc(C2=Nc3nc4ccccn4c3C(=O)[C@H](Cc3ccccc3)N2)cc1 | 98.8% | 85.3% | 96.4% | 111% | 91.8% | 107% | 112% | 101% | 110% | 89.2% | 112% | 110% | 99.5% | 92.3% | 97.6% | 95.2% | 95.3% | 77.5% | 92.5% | 105% | growth at 10 µM (SW-620): 100%; growth at 10 µM (KM12): 99.9%; growth at 10 µM (HCT-15): 101%; growth at 10 µM (HCT-116): 88%; growth at 10 µM (COLO 205): 127%; growth at 10 µM (NCI-H322M): 106%; growth at 10 µM (NCI-H23): 92%; growth at 10 µM (HOP-92): 95.6%; growth at 10 µM (HOP-62): 88.2%; growth at 10 µM (SR): 105%; growth at 10 µM (MOLT-4): 113%; growth at 10 µM (K562): 86%
